From the RNAGym collection of RNA variant scans (doi:10.1126/science.aae0568)
Fewer inactive variants are shown than the library holds.

B1: tRNA (parent)
chain: GUUCCGUUGGCGUAAUGGUAACGCGUCUCCCUCCUAAGGAGAAGACUGCGGGUUCGAGUCCCGUACGGAACG

Variants of: B1
Experiment: yeast fitness relative to wild type (ratio to wild type); higher = fitter; tRNA-Arg(CCU), competitive growth, 37 C, YPD
Outline: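 Variants of the tRNA-Arg(CCU) gene, chemically synthesised with a 3% per-site mutation rate at 69 sites, were placed at the native genomic locus in Saccharomyces cerevisiae. The pooled strains were competed in YPD at 37°C for 24 hours in six parallel replicates. Gene amplicons from the start population and from each end population were read by 100-nucleotide paired-end sequencing. Darwinian fitness relative to wild type came from changes in genotype frequencies; genotypes needed ≥ 100 starting reads, and estimates < 0.5 were set to 0.5.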
In the case of G17A U32C U54C C60G, the yeast fitness is reported as no more than 0.5. With G23C U28A G39A G48A C61G C66G the yeast fitness was no more than 0.5. Variant C4A U19G C31G A45C C46G G56C G63A U64C G67C has a yeast fitness of no more than 0.5. U3C C62U G67A gave a yeast fitness of 0.587. In the case of G6A U8C A15G A20U A45U U64C, the yeast fitness is reported as no more than 0.5. With G51C G56A C62G C66A A70G the yeast fitness was no more than 0.5. C11U A14C G23A U26C C55U showed a yeast fitness of no more than 0.5. A15G A37U C61A showed a yeast fitness of no more than 0.5. U3A U16C C33G gave a yeast fitness of 0.661. C24G A43U showed a yeast fitness of 0.703. For U3A U13A G23C A36C, the yeast fitness was 0.529. For C11G A37C C46G G48A C49U, the yeast fitness was no more than 0.5. A36G A69U gave a yeast fitness of 1.02. Work on A21U C30A A69U yielded a yeast fitness of 0.815. Work on U3G G6C C30U C33G A36C A40U yielded a yeast fitness of no more than 0.5. Variant C4U A20C C27U A40C has a yeast fitness of 0.605. A20G C29U A37G C66U showed a yeast fitness of no more than 0.5. In the case of U8C C30U A37G, the yeast fitness is reported as no more than 0.5. In the case of C5U C27A G63C, the yeast fitness is reported as no more than 0.5. U8G A14U G50A A57U G68C gave a yeast fitness of no more than 0.5. Variant A15U C22G C31U A65U A69U has a yeast fitness of no more than 0.5. For G9A C11G C24G U32A, the yeast fitness was no more than 0.5. Work on G17A C31U U35C G56A A57G yielded a yeast fitness of no more than 0.5. Variant C11U C49G C55G C61G has a yeast fitness of no more than 0.5. Variant C31G G44U A70C has a yeast fitness of no more than 0.5. For G6A A15G C46A A69U, the yeast fitness was no more than 0.5. In the case of C5G G12C G18A C24U C29U A36G, the yeast fitness is reported as 0.608. For C31U A40C A65C, the yeast fitness was 0.817. A21G A45G gave a yeast fitness of 0.91. C11U A70C showed a yeast fitness of 0.898. A45U C46U U47C U64C gave a yeast fitness of 0.988. For U3A U7A C30U G50C U59C, the yeast fitness was no more than 0.5. A37G G39A C62A A69C gave a yeast fitness of no more than 0.5. Variant G25C G39C G44C C60U G68C has a yeast fitness of no more than 0.5. Variant G23C G44C C49U A57C has a yeast fitness of no more than 0.5. Variant C4U C27G A45C C55U G67C has a yeast fitness of no more than 0.5. For G51C U54C C66U, the yeast fitness was no more than 0.5. Work on G23C C24G G50A yielded a yeast fitness of 0.585. C24A U59G C66U A70C gave a yeast fitness of 0.529. With U2G G9C G12A A42C C46A the yeast fitness was 0.577. Variant A15C G17A C55G has a yeast fitness of no more than 0.5. Work on G25A G48C G52C C55U yielded a yeast fitness of no more than 0.5. Work on U2A A37C A57C C60U yielded a yeast fitness of no more than 0.5. U16C A70C showed a yeast fitness of 1.1. Work on U16G C31G G63C A65U yielded a yeast fitness of no more than 0.5. Variant C5U G23A A36G has a yeast fitness of 0.618. U19C C31G C62U showed a yeast fitness of 0.702. Variant U19C C27G has a yeast fitness of 0.579. Work on C22G C62U A69U yielded a yeast fitness of 0.591. In the case of G10A C22U, the yeast fitness is reported as 0.647. Variant U8C C31A G41A has a yeast fitness of no more than 0.5. Variant C29A U32A A45C A65C has a yeast fitness of 0.651. Variant C5U C27G has a yeast fitness of 0.61. In the case of U35C A43G U54C, the yeast fitness is reported as no more than 0.5. Work on A14G C30A A45G C60G yielded a yeast fitness of 0.668. Variant C11A C27U C60G has a yeast fitness of 0.532. U26A A43G showed a yeast fitness of 0.832. Variant A43G C62G has a yeast fitness of 0.752. Variant C24A G38A U47A C55G C61U has a yeast fitness of no more than 0.5. C27G C31G U59A showed a yeast fitness of no more than 0.5. With C22U G41A G50A C55G the yeast fitness was no more than 0.5. U16A C30G G50A A70G gave a yeast fitness of no more than 0.5. A20C G23A A43G C55G C60A gave a yeast fitness of no more than 0.5. In the case of A43G G44A C46A, the yeast fitness is reported as 0.976. G9U G68C gave a yeast fitness of 0.77. Work on G25A C27A yielded a yeast fitness of 1.11. For G12A G18A A21U G41A C46U, the yeast fitness was 0.535. With G9C U19C C31A G58C A70U the yeast fitness was no more than 0.5. A36U A45U G52C gave a yeast fitness of no more than 0.5. C22U G56A gave a yeast fitness of 0.734. Variant C31A A40C C62U has a yeast fitness of 0.532. In the case of U13A C22G G25C C27U C30G C55A A69U, the yeast fitness is reported as 0.572. Variant C4U C30A C60G has a yeast fitness of 0.6. C49A G51C gave a yeast fitness of 0.589. In the case of A45U G48A G56A, the yeast fitness is reported as 0.975. C4U A20C G51C A57G gave a yeast fitness of no more than 0.5. G39C G50A U64A showed a yeast fitness of no more than 0.5. A42U A57U C62U gave a yeast fitness of 0.529. In the case of G18A G56A, the yeast fitness is reported as 0.705. A36U A45C C49U gave a yeast fitness of no more than 0.5. For A37G G56A, the yeast fitness was 0.825. G17A C31U C49G gave a yeast fitness of no more than 0.5. In the case of A43C C60A, the yeast fitness is reported as 0.591. C5U A21C A42G C61G showed a yeast fitness of no more than 0.5. U2G C22G U28A C31G C55A G68C gave a yeast fitness of no more than 0.5. For G18A G48A, the yeast fitness was 0.765. With C33G A43G G58A G67A A69U the yeast fitness was 0.573. For C4A A20C C27U U32C C46U, the yeast fitness was no more than 0.5. In the case of C22G C31U A70U, the yeast fitness is reported as 0.661. Work on U32C G67U yielded a yeast fitness of 0.861. With C22U C34G G39A C49U the yeast fitness was no more than 0.5. Variant G17A C34U C55G has a yeast fitness of 0.508. With C4A C29G G38C the yeast fitness was no more than 0.5. Work on G10C U13A A21U U26C C31U A43U G58A G63C A70C yielded a yeast fitness of no more than 0.5. In the case of G6A G56A G67U, the yeast fitness is reported as no more than 0.5. Variant A20C G25A has a yeast fitness of 1.06. C31A C55A gave a yeast fitness of 0.666. G58C G68C showed a yeast fitness of 0.937. G9A U19A C49G U59C showed a yeast fitness of no more than 0.5. C22G C31A C49G G63C showed a yeast fitness of 0.545. Variant A36G A57U has a yeast fitness of 0.859. C61A gave a yeast fitness of 0.707. Work on C22U C24G C30G G41C yielded a yeast fitness of no more than 0.5. U2C G17C G23A C49G showed a yeast fitness of no more than 0.5. With U13A A15G G48A A65G the yeast fitness was 0.581. A15G G41C gave a yeast fitness of 0.827. C5U G23A C27G C31G G50C G58C showed a yeast fitness of 0.557. In the case of C4U G17C C22U A37C, the yeast fitness is reported as no more than 0.5. For C11U A20U C22A, the yeast fitness was no more than 0.5. With U26A A42C U59G the yeast fitness was no more than 0.5. For C22G C49U A65G, the yeast fitness was 0.785. Variant C5U C27G A69C has a yeast fitness of no more than 0.5. With G9C C29U A70G the yeast fitness was 0.602. Variant A15C U28G C30G A40C A42U has a yeast fitness of no more than 0.5. With C22A A42U the yeast fitness was 0.677. Variant U2A G38C C55U has a yeast fitness of no more than 0.5. With A42U G50A C60G U64C the yeast fitness was no more than 0.5. Variant U28G C31U has a yeast fitness of 0.544. With G39C C61U the yeast fitness was 0.751. A14U C60U C62U A70G gave a yeast fitness of no more than 0.5. With C5U A14G C33U G50C C55U A57G the yeast fitness was no more than 0.5. Work on G6A C34G G52C A65U yielded a yeast fitness of no more than 0.5. U19G A70G showed a yeast fitness of 0.847. G10C C34A G67A gave a yeast fitness of no more than 0.5. In the case of U26G, the yeast fitness is reported as 0.971. Variant C11A U47C has a yeast fitness of 0.689. G23A A36G A69C showed a yeast fitness of 0.708. Work on C22G C24G yielded a yeast fitness of 0.595. U13C C46G C62G gave a yeast fitness of no more than 0.5. A20C C24A C60G gave a yeast fitness of no more than 0.5. C27G C29A A43U gave a yeast fitness of no more than 0.5. Variant U13A U32A C60G has a yeast fitness of no more than 0.5. Variant C5U U19A A40C C49G C55G A69U has a yeast fitness of no more than 0.5. U7C C27G C33G G44A showed a yeast fitness of 0.75. With G12A C22U C31G G48C the yeast fitness was no more than 0.5. In the case of G12A C31G, the yeast fitness is reported as 0.963. Work on C4U G39C G48C yielded a yeast fitness of 0.537. Variant G10C C22U C24A U28C A45G has a yeast fitness of no more than 0.5. Work on G6A G39A A65C yielded a yeast fitness of 0.605. G6A G25A A40C A57C C61A G67A gave a yeast fitness of no more than 0.5. With G12C U19A A42C G50C G56C the yeast fitness was no more than 0.5. G6A G18U C24A U32A G38A A43G A45U G52A gave a yeast fitness of 0.641. In the case of U64G A69G, the yeast fitness is reported as 0.789. Work on U32A G39A yielded a yeast fitness of 0.792. C11U A40U G50C G58C U59A gave a yeast fitness of 0.564. A37U U53A G58C showed a yeast fitness of no more than 0.5. U3C C46U U54A gave a yeast fitness of no more than 0.5. Work on C11U A20U G39A A65C yielded a yeast fitness of 0.533. Work on G12C A42G U54G yielded a yeast fitness of no more than 0.5. With C29U C33G G44C the yeast fitness was no more than 0.5. In the case of U7A U54A U59C U64C, the yeast fitness is reported as no more than 0.5. C4G U35A gave a yeast fitness of 0.772. Variant U64A A69G has a yeast fitness of 0.719. For U7A A21U A65C, the yeast fitness was 0.577. For G50A C55G C62A, the yeast fitness was 0.654. With A37U G51A the yeast fitness was 0.57. A15C C30U gave a yeast fitness of 0.572. C5U A14C A45C gave a yeast fitness of no more than 0.5. With U3A C49U G63A the yeast fitness was 0.764. C27U U47C G63A C66U showed a yeast fitness of no more than 0.5. With A15G C46U A70U the yeast fitness was 0.829. With G9C C61U the yeast fitness was 0.844. In the case of U7A A21G, the yeast fitness is reported as 0.738. Work on A15G G44A C49U G50C A70G yielded a yeast fitness of no more than 0.5. G9A G10C C11U U16G G41A G48A A65U showed a yeast fitness of no more than 0.5. Work on C5U G18C C61U yielded a yeast fitness of 0.565. In the case of G6C G41A A45U, the yeast fitness is reported as no more than 0.5.
